In ChEMBL document CHEMBL1122688, “Antimycotic azoles. 7. Synthesis and antifungal properties of a series of novel triazol-3-ones” (1984):

Experiments:
Microsporum canis = experiment: In vitro antifungal activity against Microsporum canis; assay type: functional
In short: (§1)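 Fungal growth-inhibition screen (Godefroi method) against dermatophytes, yeasts, moulds and other fungi. The value is the lowest concentration (µg/mL) giving total inhibition of growth, tested up to 100 µg/mL.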

[1] = In vivo activity against microsporosis guinea pig, measured as the ratio of animals cured/animals infected (C/I) at dose 2.5 mg/kg; 4/6; assay type: functional
[2] = In vivo activity against microsporosis guinea pig, measured as the ratio of animals cured/animals infected (C/I) at dose 1.25 mg/kg; 0/4; assay type: functional
[3] = In vivo activity against microsporosis guinea pig, measured as the ratio of animals cured/animals infected (C/I) at dose 10 mg/kg; 2/2; assay type: functional
[4] = In vivo activity against vaginal candidoses in rats, measured as the ratio of animals cured/animals infected (C/I) at dose 0.63 mg/kg; 1/6; assay type: functional
[5] = In vivo activity against vaginal candidoses in rats, measured as the ratio of animals cured/animals infected (C/I) at dose 2.5 mg/kg; 3/6; assay type: functional
[6] = In vivo activity against vaginal candidoses in rats, measured as the ratio of animals cured/animals infected (C/I) at dose 1.25 mg/kg; 1/2; assay type: functional
Aspergillus fumigatus = experiment: In vitro antifungal activity against Aspergillus fumigatus; assay type: functional; in short: as §1
Candida albicans = experiment: In vitro antifungal activity against Candida albicans; assay type: functional; in short: as §1
Candida tropicalis = experiment: In vitro antifungal activity against Candida tropicalis; assay type: functional; in short: as §1
Cryptococcus neoformans = experiment: In vitro antifungal activity against Cryptococcus neoformans; assay type: functional; in short: as §1
[7] = In vitro antifungal activity against Mucor sp; assay type: functional; in short: as §1
Phialophora verrucosa = experiment: In vitro antifungal activity against Phialophora verrucosa; assay type: functional; in short: as §1
Rattus norvegicus = experiment: In vivo activity against vaginal candidoses in rats, measured as the ratio of animals cured/animals infected (C/I) at dose 1.25 mg/kg; C/I = 9/10; assay type: functional
Saprolegnia = experiment: In vitro antifungal activity against Saprolegnia sp; assay type: functional; in short: as §1
Sporothrix schenckii = experiment: In vitro antifungal activity against Sporothrix schenck ii; assay type: functional; in short: as §1
Trichophyton benhamiae = experiment: In vitro antifungal activity against Trichophyton mentagrophytes; assay type: functional, Arthroderma benhamiae; in short: as §1
Trichophyton rubrum = experiment: In vitro antifungal activity against Trichophyton rubrum; assay type: functional; in short: as §1
[8] = In vivo activity against microsporosis guinea pig, measured as the ratio of animals cured/animals infected (C/I) at dose 10 mg/kg; C/I = 1/8; assay type: functional
[9] = In vivo activity against microsporosis guinea pig, measured as the ratio of animals cured/animals infected (C/I) at dose 2.5 mg/kg; C/I = 0/5; assay type: functional
[10] = In vivo activity against microsporosis guinea pig, measured as the ratio of animals cured/animals infected (C/I) at dose 1.25 mg/kg; C/I = 0/6; assay type: functional
[11] = In vivo activity against vaginal candidoses in rats, measured as the ratio of animals cured/animals infected (C/I) at dose 2.5 mg/kg; C/I = 9/10; assay type: functional
[12] = In vivo activity against vaginal candidoses in rats, measured as the ratio of animals cured/animals infected (C/I) at dose 0.63 mg/kg; C/I = 3/10; assay type: functional
[13] = In vivo activity against vaginal candidoses in rats, measured as the ratio of animals cured/animals infected (C/I) at dose 10 mg/kg; C/I = 6/6; assay type: functional
[14] = In vivo activity against vaginal candidoses in rats, measured as the ratio of animals cured/animals infected (C/I) at dose 2.5 mg/kg; C/I = 0/2; assay type: functional
[15] = In vivo activity against microsporosis guinea pig, measured as the ratio of animals cured/animals infected (C/I) at dose 20 mg/kg; C/I = 1/6
[16] = In vivo activity against microsporosis guinea pig, measured as the ratio of animals cured/animals infected (C/I) at dose 10 mg/kg; C/I = 4/6; assay type: functional
[17] = In vivo activity against microsporosis guinea pig, measured as the ratio of animals cured/animals infected (C/I) at dose 1.25 mg/kg; C/I = 0/2; assay type: functional
[18] = In vivo activity against microsporosis guinea pig, measured as the ratio of animals cured/animals infected (C/I) at dose 2.5 mg/kg; C/I = 0/6; assay type: functional
[19] = In vivo activity against vaginal candidoses in rats, measured as the ratio of animals cured/animals infected (C/I) at dose 0.63 mg/kg; C/I = 0/4; assay type: functional
[20] = In vivo activity against vaginal candidoses in rats, measured as the ratio of animals cured/animals infected (C/I) at dose 1.25 mg/kg; C/I = 1/6; assay type: functional
[21] = In vivo activity against vaginal candidoses in rats, measured as the ratio of animals cured/animals infected (C/I) at dose 2.5 mg/kg; C/I = 4/8; assay type: functional

C=CCn1ncn(-c2ccc(N3CCN(c4ccc(OC[C@@H]5COC(Cn6cncn6)(c6ccc(Cl)cc6Cl)O5)cc4)CC3)cc2)c1=O (stereo not given in full)
Lowest level of total inhibition (Microsporum canis): > 100 µg/mL | C/I ratio [1]: 0.667 | C/I ratio [2]: 0 | C/I ratio [3]: 2 | C/I ratio [4]: 1 | C/I ratio [5]: 0.5 | C/I ratio [6]: 1

CCCn1ncn(-c2ccc(N3CCN(c4ccc(OC[C@@H]5COC(Cn6cncn6)(c6ccc(Cl)cc6Cl)O5)cc4)CC3)cc2)c1=O (stereo not given in full)
Inhibition (Aspergillus fumigatus): >100 µg/mL | Inhibition (Candida albicans): >100 µg/mL | Inhibition (Candida tropicalis): 100 µg/mL | Inhibition (Cryptococcus neoformans): 100 µg/mL | Inhibition (Microsporum canis): >100 µg/mL | Inhibition [7]: >100 µg/mL | Inhibition (Phialophora verrucosa): >100 µg/mL | C/I ratio (Rattus norvegicus): 0.9 | Inhibition (Saprolegnia): >100 µg/mL | Inhibition (Sporothrix schenckii): >100 µg/mL | Inhibition (Trichophyton benhamiae): 100 µg/mL | Inhibition (Trichophyton rubrum): 1 µg/mL | C/I ratio [8]: 1 | C/I ratio [9]: 0 | C/I ratio [10]: 0 | C/I ratio [11]: 9 | C/I ratio [12]: 0.3 | C/I ratio [13]: 6

CCCCn1ncn(-c2ccc(N3CCN(c4ccc(OC[C@@H]5COC(Cn6cncn6)(c6ccc(Cl)cc6Cl)O5)cc4)CC3)cc2)c1=O (stereo not given in full)
Inhibition (Aspergillus fumigatus): >100 µg/mL | Inhibition (Candida albicans): >100 µg/mL | Inhibition (Candida tropicalis): >100 µg/mL | Inhibition (Cryptococcus neoformans): >100 µg/mL | Inhibition (Microsporum canis): >100 µg/mL | Inhibition [7]: >100 µg/mL | Inhibition (Phialophora verrucosa): >100 µg/mL | Inhibition (Saprolegnia): >100 µg/mL | Inhibition (Sporothrix schenckii): >100 µg/mL | Inhibition (Trichophyton benhamiae): 100 µg/mL | Inhibition (Trichophyton rubrum): >100 µg/mL | C/I ratio [14]: 0 | C/I ratio [15]: 1

CCCCn1nc(C)n(-c2ccc(N3CCN(c4ccc(OC[C@@H]5COC(Cn6ccnc6)(c6ccc(Cl)cc6Cl)O5)cc4)CC3)cc2)c1=O (stereo not given in full)
Inhibition (Aspergillus fumigatus): >100 µg/mL | Inhibition (Candida albicans): 100 µg/mL | Inhibition (Candida tropicalis): 1 µg/mL | Inhibition (Cryptococcus neoformans): 100 µg/mL | Inhibition (Microsporum canis): >100 µg/mL | Inhibition [7]: >100 µg/mL | Inhibition (Phialophora verrucosa): >100 µg/mL | Inhibition (Saprolegnia): >100 µg/mL | Inhibition (Sporothrix schenckii): >100 µg/mL | Inhibition (Trichophyton benhamiae): 10 µg/mL | Inhibition (Trichophyton rubrum): 10 µg/mL | C/I ratio [16]: 0.667 | C/I ratio [17]: 0 | C/I ratio [18]: 0 | C/I ratio [19]: 0 | C/I ratio [20]: 1 | C/I ratio [21]: 0.5
